{
  "source": "paper PMC8286830",
  "about": "(Biochemical Journal, 2021)",
  "key": {"Δ21TgCEN1 [1]": {"target": "T1, Δ21TgCEN1 (Toxoplasma gondii, UniProt A0A125YHX7)", "T1 sequence (A0A125YHX7 22-169)": "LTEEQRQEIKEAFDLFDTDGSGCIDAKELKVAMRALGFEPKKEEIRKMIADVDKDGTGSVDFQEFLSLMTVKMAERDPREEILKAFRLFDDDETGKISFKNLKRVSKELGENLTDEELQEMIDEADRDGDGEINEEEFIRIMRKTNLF", "test": "Turbidimetry at 340 nm, Δ21TgCEN1", "format": "physicochemical", "details": "20 µM Δ21TgCEN1 + 50 µM N21, 1 mM CaCl2, 20 mM KCl pH 7.5, 37°C", "summary_of_the_method": "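Construct lacking residues 1–21 (E. coli Rosetta) at 20 µM in 20 mM Tris–HCl, 20 mM KCl pH 7.5, 1 mM CaCl2, 37°C. A340 followed over time, before and after adding 50 µM synthetic N-terminal peptide (residues 1–21). Peptide alone with CaCl2 run as a control trace.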"}, "Δ21TgCEN1 [2]": {"target": "T1, Δ21TgCEN1", "test": "DLS particle size / count rate of Δ21TgCEN1", "format": "physicochemical", "details": "50 µM N21, 1 mM CaCl2", "summary_of_the_method": "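Recombinant tag-free Δ21TgCEN1 from E. coli Rosetta (Ni affinity, TEV cleavage). For DLS, 10 µM protein in 20 mM Tris–HCl, 20 mM KCl pH 7.5 with 1 mM CaCl2 at 37°C was spun at 21 000 g for ≥30 min, then measured before and after adding 50 µM N21 peptide. Diameter was reported as number distribution. In parallel, A340 turbidity of 20 µM protein was followed over time.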"}, "[3]": {"test": "Turbidimetry at 340 nm, N21 peptide alone", "format": "physicochemical", "details": "1 mM CaCl2, 20 mM Tris–HCl, 20 mM KCl pH 7.5, 37°C, turbidity at 340 nm", "summary_of_the_method": "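Synthetic N21 peptide (>90% HPLC purity, mass confirmed by ESI-MS) alone with 1 mM CaCl2 in 20 mM Tris–HCl, 20 mM KCl pH 7.5 at 37°C. Absorbance at 340 nm recorded over time in 1 cm quartz cuvettes.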"}, "N-TgCEN1": {"tested_on": "N-TgCEN1", "test": "DLS particle size of N-TgCEN1", "format": "physicochemical, Toxoplasma gondii", "details": "600 µM ANS, 10 µM N-TgCEN1, 1 mM CaCl2", "summary_of_the_method": "(§1)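 Domains produced in E. coli Rosetta: N-domain residues 1–94 and C-domain 95–169. […] 10 µM protein in 20 mM Tris–HCl pH 7.5, 1 mM CaCl2, at selected KCl concentrations or with 600 µM ANS. Samples centrifuged at 21 000 g for ≥30 min; filtered buffers. Hydrodynamic diameter reported as number distribution (633 nm laser, 173°).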"}, "TgCEN1 [4]": {"tested_on": "TgCEN1", "test": "Turbidimetry at 340 nm, TgCEN1 self-assembly", "format": "physicochemical, Toxoplasma gondii", "details": "increasing ANS concentrations, 1 mM CaCl2, 20 mM KCl, pH 7.5, 37°C", "summary_of_the_method": "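Full-length protein (E. coli Rosetta) at 20 µM in 20 mM Tris–HCl, 20 mM KCl pH 7.5, 37°C, A340 recorded versus time. Run with 1 mM CaCl2, with 1 mM EGTA, or with EGTA added to Ca2+-saturated protein. Ca2+ series 5–2000 µM, read at 25 min versus metal/protein ratio. Also varied: temperature 4–45°C, protein 5–50 µM, KCl 0–150 mM, and 600 µM ANS.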"}, "TgCEN1 [5]": {"tested_on": "TgCEN1", "test": "DLS particle size of TgCEN1", "format": "physicochemical, Toxoplasma gondii", "details": "600 µM ANS, 1 mM CaCl2, 20 mM Tris–HCl, 20 mM KCl pH 7.5, 37°C"}, "C-TgCEN1 [6]": {"target": "T2, C-TgCEN1 (Toxoplasma gondii, UniProt A0A125YHX7)", "test": "DLS particle size of C-TgCEN1", "format": "physicochemical", "summary_of_the_method": "as §1"}, "[7]": {"test": "Far-UV CD of the substance alone", "format": "physicochemical", "details": "20 µM, aqueous solution, 50 mM Tris–HCl, 150 mM KCl pH 7.5, 25°C", "summary_of_the_method": "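Synthetic peptide (>90% HPLC purity, mass confirmed by ESI-MS), quantified by ε280 = 5500 M−1 cm−1, at 20 µM. Buffer: 50 mM Tris–HCl, 150 mM KCl pH 7.5, 0.5 mM DTT with 5 mM CaCl2 or EGTA. Spectra 200–250 nm, 0.1 cm cell, 25°C, average of five accumulations, buffer spectrum subtracted.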"}, "C-TgCEN1 [8]": {"target": "T2, C-TgCEN1", "test": "Turbidimetry at 340 nm, C-TgCEN1", "format": "physicochemical", "details": "20 µM, 1 mM CaCl2, 20 mM KCl pH 7.5, 37°C", "summary_of_the_method": "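Recombinant N-domain (1–94) or C-domain (95–169), Ni-affinity purified. A340 followed over time in a 1 cm cuvette. Standard conditions: 20 µM protein, 20 mM Tris–HCl, 20 mM KCl pH 7.5, 1 mM CaCl2, 37°C. Conditions also varied: CaCl2 0–2 mM, temperature 4–45°C, protein 5–50 µM, KCl 0–150 mM, or 600 µM ANS added.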"}, "EoCEN": {"tested_on": "EoCEN", "details": "addition of XPC peptide; cited from earlier work"}, "[9]": {"details": "600 µM ANS, 10 µM C-TgCEN1, 1 mM CaCl2"}},
  "note": "“Also recorded” adds a separate entry of the source.",
  "data": [
    {"compound": "1-MHSRKGASSLPRGRGAGKKTE-21 [N21]", "values": [
      {"measurement": "Δ21TgCEN1 light scattering at 340 nm with N21", "setting": "Δ21TgCEN1 [1]", "result": "an increase in the light scattering at 340 nm"},
      {"measurement": "DLS count rate of Δ21TgCEN1 with N21", "setting": "Δ21TgCEN1 [2]", "result": "increase"},
      {"measurement": "Ca^2+-induced aggregation of peptide alone", "setting": "[3]", "result": "did not aggregate upon addition of Ca^2+ in solution"}
    ]},
    {"compound": "O=S(=O)(O)c1cccc2cccc(Nc3ccccc3)c12", "note": "[ANS, 1-anilino-8-naphthalenesulphonic acid, reference compound]", "values": [
      {"measurement": "effect of ANS on association of N-TgCEN1", "setting": "N-TgCEN1", "result": "no effect"},
      {"measurement": "TgCEN1 final turbidity at 340 nm with ANS", "setting": "TgCEN1 [4]", "result": "decreased at increasing ANS concentrations; also recorded: only partially quenched the aggregation process"},
      {"measurement": "hydrodynamic diameter of TgCEN1 particles with ANS", "setting": "TgCEN1 [5]", "result": "~238", "unit": "nm"},
      {"measurement": "diameter of new species of C-TgCEN1 with ANS (larger)", "setting": "C-TgCEN1 [6]; [9]", "result": "35 ± 1", "unit": "nm"},
      {"measurement": "diameter of new species of C-TgCEN1 with ANS (smaller)", "setting": "C-TgCEN1 [6]; [9]", "result": "7.96 ± 0.01", "unit": "nm"}
    ]},
    {"compound": "C-TgCEN1: C-terminal domain of TgCEN1, 95–169 aa", "values": [
      {"measurement": "far-UV CD conformation alone", "setting": "[7]", "result": "well-folded"},
      {"measurement": "turbidity at 340 nm", "setting": "C-TgCEN1 [8]", "result": "no turbidity changes at 340 nm"},
      {"measurement": "particle diameter", "setting": "C-TgCEN1 [6]; 10 µM, 1 mM CaCl2, 20 mM Tris–HCl, 20 mM KCl pH 7.5", "result": "311 ± 1", "unit": "nm"},
      {"measurement": "DLS profile vs salt", "setting": "C-TgCEN1 [6]; 10 µM, selected KCl concentrations, 1 mM CaCl2", "result": "only small changes in the DLS profiles"}
    ]},
    {"compound": "XPC peptide: XPC peptide added to centrin from Euplotes octocarinatus (EoCEN), cited ref 43 (NWKLLAKGLLIRERLKR)", "values": [
      {"measurement": "effect on protein aggregates", "setting": "EoCEN", "result": "dissociation of protein aggregates"}
    ]}
  ]
}
